The results in this text go back to ChEMBL document CHEMBL2034931, “Discovery of Novel Small Molecule Mer Kinase Inhibitors for the Treatment of Pediatric Acute Lymphoblastic Leukemia” (ACS Med Chem Lett, 2012).

Series [1] deals with T1, Tyrosine-protein kinase Mer (Homo sapiens, UniProt Q12866).
T1 sequence (Q12866 whole entry): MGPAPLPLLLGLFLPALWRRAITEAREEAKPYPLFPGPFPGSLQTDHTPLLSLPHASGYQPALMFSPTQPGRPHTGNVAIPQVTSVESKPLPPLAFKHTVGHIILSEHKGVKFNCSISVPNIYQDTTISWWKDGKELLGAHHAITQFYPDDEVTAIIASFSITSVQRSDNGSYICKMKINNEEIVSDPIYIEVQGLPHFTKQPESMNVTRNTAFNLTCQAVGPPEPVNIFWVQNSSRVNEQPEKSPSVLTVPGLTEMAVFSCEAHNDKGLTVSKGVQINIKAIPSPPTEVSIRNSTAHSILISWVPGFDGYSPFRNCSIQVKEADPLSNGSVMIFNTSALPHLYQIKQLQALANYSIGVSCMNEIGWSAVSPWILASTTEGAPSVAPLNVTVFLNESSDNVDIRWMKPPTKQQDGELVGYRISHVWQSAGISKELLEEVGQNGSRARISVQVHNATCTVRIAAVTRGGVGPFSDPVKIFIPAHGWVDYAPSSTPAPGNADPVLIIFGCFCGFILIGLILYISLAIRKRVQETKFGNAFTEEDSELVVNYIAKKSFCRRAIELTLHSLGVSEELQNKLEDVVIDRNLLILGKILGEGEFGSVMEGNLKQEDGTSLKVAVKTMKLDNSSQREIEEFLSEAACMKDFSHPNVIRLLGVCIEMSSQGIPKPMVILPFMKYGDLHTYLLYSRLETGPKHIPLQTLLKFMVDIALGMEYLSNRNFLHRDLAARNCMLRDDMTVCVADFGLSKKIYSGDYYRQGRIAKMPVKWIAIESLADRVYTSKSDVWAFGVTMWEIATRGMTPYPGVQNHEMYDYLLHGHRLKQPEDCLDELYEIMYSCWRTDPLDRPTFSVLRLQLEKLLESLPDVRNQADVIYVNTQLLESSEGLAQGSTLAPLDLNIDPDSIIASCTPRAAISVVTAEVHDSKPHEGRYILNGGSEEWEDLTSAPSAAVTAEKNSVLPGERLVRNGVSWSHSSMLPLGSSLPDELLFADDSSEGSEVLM
The series can be described thus: Inhibition of Mer expressed in Escherichia coli BL21 (DE3) cells using EFPIYDFLPAKKK-CONH2 as substrate after 180 mins by microfluid capillary electrophoresis assay.

In series [2] the target is Receptor-type tyrosine-protein kinase FLT3 (Homo sapiens) (UniProt P36888). As to the kind of experiment: Inhibition of FLT3 at 10 times IC50 concentration after 90 mins in presence of ATP. An outline of the steps:
(§1)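 Single-concentration screen across a kinase panel spanning the main kinase families, the TAM family and the related MET family. Each sample was run in duplicate, and the read-out was percent inhibition of kinase activity.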

Series [3] deals with MAP kinase-activated protein kinase 2 (Homo sapiens) (UniProt P49137). The series can be described thus: Inhibition of MAPKAPK2 at 10 times IC50 concentration after 90 mins in presence of ATP. An outline of the steps:
as §1

In series [4] the target is Proto-oncogene tyrosine-protein kinase receptor Ret (Homo sapiens) (UniProt P07949). The series can be described thus: Inhibition of Ret at 10 times IC50 concentration after 90 mins in presence of ATP. In outline: as §1
The subject of series [5] is Proto-oncogene tyrosine-protein kinase receptor Ret (Homo sapiens), P07949 [Y791F]. The series can be described thus: Inhibition of Ret Y791F mutant at 10 times IC50 concentration after 90 mins in presence of ATP. An outline of the steps: as §1
For series [6], the target named is T2, Tyrosine-protein kinase receptor UFO (Homo sapiens, UniProt P30530).
T2 sequence (P30530 whole entry): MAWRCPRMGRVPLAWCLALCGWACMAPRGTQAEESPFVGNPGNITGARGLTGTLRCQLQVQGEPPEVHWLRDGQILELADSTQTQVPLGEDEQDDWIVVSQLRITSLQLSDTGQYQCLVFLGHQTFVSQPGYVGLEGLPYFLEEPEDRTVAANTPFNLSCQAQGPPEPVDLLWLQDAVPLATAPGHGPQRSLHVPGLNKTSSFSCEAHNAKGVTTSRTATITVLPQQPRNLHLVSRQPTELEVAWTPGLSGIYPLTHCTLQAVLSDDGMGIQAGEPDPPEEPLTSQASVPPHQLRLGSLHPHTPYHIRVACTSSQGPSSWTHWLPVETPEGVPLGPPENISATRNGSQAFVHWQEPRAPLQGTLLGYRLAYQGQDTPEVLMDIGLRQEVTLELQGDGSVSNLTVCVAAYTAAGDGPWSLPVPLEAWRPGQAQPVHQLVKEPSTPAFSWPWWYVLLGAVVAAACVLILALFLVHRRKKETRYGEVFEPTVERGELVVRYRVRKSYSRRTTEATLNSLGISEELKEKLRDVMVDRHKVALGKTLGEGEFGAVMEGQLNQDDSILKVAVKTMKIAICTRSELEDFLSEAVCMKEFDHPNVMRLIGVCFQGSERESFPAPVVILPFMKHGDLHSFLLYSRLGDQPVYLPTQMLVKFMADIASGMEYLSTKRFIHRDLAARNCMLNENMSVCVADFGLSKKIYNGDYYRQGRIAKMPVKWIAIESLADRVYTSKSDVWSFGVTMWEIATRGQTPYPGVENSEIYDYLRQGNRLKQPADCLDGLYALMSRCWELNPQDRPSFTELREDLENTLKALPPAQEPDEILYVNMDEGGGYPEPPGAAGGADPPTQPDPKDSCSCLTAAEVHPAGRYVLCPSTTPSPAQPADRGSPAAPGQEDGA
As to the kind of experiment: Inhibition of Axl using KKKKEEIYFFF-CONH2 as substrate after 180 mins by microfluid capillary electrophoresis assay.

The target in series [7] is T3, Tyrosine-protein kinase receptor TYRO3 (Homo sapiens, UniProt Q06418).
T3 sequence (Q06418 whole entry): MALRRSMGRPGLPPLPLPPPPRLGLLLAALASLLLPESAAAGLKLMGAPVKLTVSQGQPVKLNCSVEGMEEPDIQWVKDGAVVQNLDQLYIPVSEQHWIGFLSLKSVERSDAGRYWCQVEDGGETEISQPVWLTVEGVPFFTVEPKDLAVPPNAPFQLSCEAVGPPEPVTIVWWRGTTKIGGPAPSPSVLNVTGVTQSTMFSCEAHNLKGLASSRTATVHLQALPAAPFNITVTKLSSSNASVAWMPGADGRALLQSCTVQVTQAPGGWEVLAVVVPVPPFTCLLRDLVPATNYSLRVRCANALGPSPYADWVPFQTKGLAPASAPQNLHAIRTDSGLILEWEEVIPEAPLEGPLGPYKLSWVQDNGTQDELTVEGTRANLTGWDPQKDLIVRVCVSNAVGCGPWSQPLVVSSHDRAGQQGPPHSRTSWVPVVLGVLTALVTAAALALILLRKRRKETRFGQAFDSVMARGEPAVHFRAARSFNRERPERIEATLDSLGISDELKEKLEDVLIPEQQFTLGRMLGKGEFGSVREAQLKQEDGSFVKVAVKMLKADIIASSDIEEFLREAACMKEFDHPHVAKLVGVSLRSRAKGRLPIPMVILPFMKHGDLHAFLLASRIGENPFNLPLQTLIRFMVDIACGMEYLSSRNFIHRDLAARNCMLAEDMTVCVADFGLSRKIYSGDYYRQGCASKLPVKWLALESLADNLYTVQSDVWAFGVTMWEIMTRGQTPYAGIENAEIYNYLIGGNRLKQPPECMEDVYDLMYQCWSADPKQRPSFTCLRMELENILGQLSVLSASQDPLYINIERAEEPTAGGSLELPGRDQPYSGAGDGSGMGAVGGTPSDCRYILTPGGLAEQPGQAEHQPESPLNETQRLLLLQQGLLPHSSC
As to the kind of experiment: Inhibition of Tyro3 using EFPIYDFLPAKKK-CONH2 as substrate after 180 mins by microfluid capillary electrophoresis assay.

The test system of series [8] is Mus musculus. The series can be described thus: Volume of distribution at steady state in Swiss mouse at 3 mg/kg, iv. It is filed as ADME, organism-based. Details: dose 3 mg/kg, route intravenous. The following applies: in vivo.
The subject of series [9] is Mus musculus. The series can be described thus: Oral bioavailability in Swiss mouse at 3 mg/kg. The conditions noted are these: in vivo. It is filed as ADME, organism-based.

Structures are written as SMILES.

Broadly, the IC50 is the point on the concentration scale where inhibition reaches its midpoint. A lower IC50 goes with higher potency. As usually defined, the inhibition is the percentage by which the read-out fell short of the control. In general, Vdss refers to the apparent volume that relates the amount in the body to the concentration in plasma or blood. Read a high Vdss as extensive tissue distribution.

Receptor-type tyrosine-protein kinase FLT3 (Homo sapiens), sequence (P36888 whole entry): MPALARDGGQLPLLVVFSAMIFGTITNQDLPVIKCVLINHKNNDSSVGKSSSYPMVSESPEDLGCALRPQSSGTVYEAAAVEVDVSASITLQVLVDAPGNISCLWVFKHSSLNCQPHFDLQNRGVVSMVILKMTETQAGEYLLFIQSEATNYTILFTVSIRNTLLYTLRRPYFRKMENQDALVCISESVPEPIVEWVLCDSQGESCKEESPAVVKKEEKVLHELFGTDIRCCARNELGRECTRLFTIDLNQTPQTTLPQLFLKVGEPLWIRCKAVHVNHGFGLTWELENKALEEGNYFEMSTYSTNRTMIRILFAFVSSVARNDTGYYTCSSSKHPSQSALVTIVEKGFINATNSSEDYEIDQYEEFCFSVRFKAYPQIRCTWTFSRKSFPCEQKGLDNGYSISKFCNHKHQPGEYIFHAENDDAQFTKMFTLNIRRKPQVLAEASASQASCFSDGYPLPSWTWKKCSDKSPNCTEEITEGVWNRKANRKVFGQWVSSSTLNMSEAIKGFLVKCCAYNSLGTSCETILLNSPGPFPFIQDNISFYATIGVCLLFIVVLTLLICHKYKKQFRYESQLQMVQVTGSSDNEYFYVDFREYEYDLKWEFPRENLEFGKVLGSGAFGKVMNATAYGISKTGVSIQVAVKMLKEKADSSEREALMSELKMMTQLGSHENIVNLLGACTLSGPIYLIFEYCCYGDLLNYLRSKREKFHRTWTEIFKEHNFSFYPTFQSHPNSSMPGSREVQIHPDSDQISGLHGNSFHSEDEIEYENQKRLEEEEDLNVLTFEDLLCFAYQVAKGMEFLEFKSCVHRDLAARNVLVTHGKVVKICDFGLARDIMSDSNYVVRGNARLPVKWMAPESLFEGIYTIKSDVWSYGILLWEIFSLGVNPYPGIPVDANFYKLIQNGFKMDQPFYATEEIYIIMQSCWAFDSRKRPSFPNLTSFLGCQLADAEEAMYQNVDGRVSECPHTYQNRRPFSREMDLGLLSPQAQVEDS
Proto-oncogene tyrosine-protein kinase receptor Ret (Homo sapiens), P07949 [Y791F], sequence (P07949 whole entry Y791F): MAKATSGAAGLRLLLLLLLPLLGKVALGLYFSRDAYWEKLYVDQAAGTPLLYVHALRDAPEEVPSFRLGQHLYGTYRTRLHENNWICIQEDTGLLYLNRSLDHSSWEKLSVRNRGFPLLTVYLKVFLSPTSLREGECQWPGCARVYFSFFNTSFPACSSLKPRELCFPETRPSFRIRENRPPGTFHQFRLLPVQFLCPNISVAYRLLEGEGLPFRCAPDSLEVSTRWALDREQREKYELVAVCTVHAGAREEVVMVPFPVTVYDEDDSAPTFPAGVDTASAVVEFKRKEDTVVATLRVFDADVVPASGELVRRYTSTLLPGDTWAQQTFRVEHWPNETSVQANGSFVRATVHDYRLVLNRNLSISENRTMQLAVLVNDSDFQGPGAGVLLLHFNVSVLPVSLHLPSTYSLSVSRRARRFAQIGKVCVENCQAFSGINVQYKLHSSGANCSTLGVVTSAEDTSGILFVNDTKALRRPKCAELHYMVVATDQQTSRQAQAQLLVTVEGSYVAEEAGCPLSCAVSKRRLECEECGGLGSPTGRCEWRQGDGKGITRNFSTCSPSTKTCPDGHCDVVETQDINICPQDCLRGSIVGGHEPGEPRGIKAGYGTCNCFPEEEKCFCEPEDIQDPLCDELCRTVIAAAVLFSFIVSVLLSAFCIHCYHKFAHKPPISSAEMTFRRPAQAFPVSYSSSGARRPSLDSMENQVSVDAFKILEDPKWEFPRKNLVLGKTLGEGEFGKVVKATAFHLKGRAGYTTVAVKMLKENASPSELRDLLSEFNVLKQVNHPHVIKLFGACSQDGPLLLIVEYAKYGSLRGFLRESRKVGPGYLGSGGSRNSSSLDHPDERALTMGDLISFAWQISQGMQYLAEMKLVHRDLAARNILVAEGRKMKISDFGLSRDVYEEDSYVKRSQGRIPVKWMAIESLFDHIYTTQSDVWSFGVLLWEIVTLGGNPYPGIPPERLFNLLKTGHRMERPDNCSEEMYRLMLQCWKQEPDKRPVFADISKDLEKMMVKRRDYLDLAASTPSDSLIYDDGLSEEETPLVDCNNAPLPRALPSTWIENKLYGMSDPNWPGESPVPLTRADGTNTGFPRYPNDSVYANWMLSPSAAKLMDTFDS
Proto-oncogene tyrosine-protein kinase receptor Ret (Homo sapiens), sequence (P07949 whole entry): as the sequence (P07949 whole entry Y791F) above, with F791Y counted along it
MAP kinase-activated protein kinase 2 (Homo sapiens), sequence (P49137 whole entry, looked up): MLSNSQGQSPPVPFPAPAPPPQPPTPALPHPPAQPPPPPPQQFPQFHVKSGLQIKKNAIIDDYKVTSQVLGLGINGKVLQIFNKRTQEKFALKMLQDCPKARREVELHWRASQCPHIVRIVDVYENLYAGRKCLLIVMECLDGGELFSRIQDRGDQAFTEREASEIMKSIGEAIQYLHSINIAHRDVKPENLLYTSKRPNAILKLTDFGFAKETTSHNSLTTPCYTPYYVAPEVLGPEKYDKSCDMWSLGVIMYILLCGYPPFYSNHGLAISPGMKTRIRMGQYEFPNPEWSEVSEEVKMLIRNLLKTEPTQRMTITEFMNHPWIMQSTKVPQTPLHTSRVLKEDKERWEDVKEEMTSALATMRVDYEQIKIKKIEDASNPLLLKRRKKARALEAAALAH

`CC(C)n1cnc2c(Nc3cccc(Cl)c3)nc(NCCO)nc21` gave an IC50 in [1] of 11 µM.

Regarding `N[C@H]1CC[C@H](Cn2nc(-c3ccc(N4CCNCC4)cc3)c3cnc(NCCCc4ccccc4)nc32)CC1`, the inhibition came out at 82% in series [2], 94% in series [3], 79% in series [4] and 67% in series [5].

Regarding `CNc1ncc2c(C(C)C)nn(C[C@@H]3CCCN3)c2n1`, the IC50 in series [6] and in series [7] was over 30 µM throughout.

Consider `CCCCNc1ncc2c(-c3ccc(F)cc3)nn(C[C@H]3CC[C@H](N)CC3)c2n1` [PYRAZOLOPYRIMIDINE], for which the inhibition in series [2] amounted to 82%; in series [3], 92%; in series [4], 59%; in series [5], 56%. The Vdss in series [8] was 5.83 L/kg. The F in series [9] came to 57%.

Consider `CNc1ncc2c(C(C)C)nn(CC3CCNCC3)c2n1`, for which the IC50 in [6] and in [7] was over 30 µM in each case.
